Measured values published in ChEMBL document CHEMBL1255479, “Preclinical characterization of the antiviral activity of SCH 900518 (narlaprevir), a novel mechanism-based inhibitor of hepatitis C virus NS3 protease” (Antimicrob Agents Chemother, 2010).
Activity calls are given as the source filed them. The calls are words filed in the database; no cut-off is given here.

Assays:
[1] = system: Hepatitis C virus; experiment: Antiviral activity against Hepatitis C virus genotype 1b assessed as log reduction in RNA level at 1.2 times EC90 after 14 days by RT-PCR method; format: functional, organism-based; details: Hepacivirus hominis
Outline: (§1)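 Replicon cells kept on compound for up to 14 days, refreshed every 2–3 days and split at confluence. Replicon RNA by TaqMan: dCT = NS5B CT − GAPDH CT; ddCT = treated dCT − vehicle-control dCT; log RNA reduction = log(1/2^ddCT), with day 0 set to 0. Curve fit to one-phase exponential decay.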

[2] = system: Hepatitis C virus; experiment: Ratio of Ki for boceprevir-resistant Hepatitis C virus genotype 1b NS3 protease A156T mutant to Ki for Hepatitis C virus genotype 1b NS3 protease; design: species or system Hepatitis C virus subtype 1b
Outline: (§2)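 Recombinant single-chain NS3-NS4A protease (wild type or mutant) in a continuous spectrophotometric assay with chromogenic substrate acetyl-DTEDVVP(norvaline)-O-4-phenylazophenol. Absorbance followed over 60 min at several inhibitor concentrations. Progress curves fit to a modified Morrison equation; K*i derived using substrate concentration and Km. Values are mutant/wild-type fold increase, means of two or more experiments unless noted.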

[3] = system: Hepatitis C virus; experiment: Resistance index, ratio of EC50 for boceprevir-resistant Hepatitis C virus genotype 1b expressing NS3 protease T54A mutant to EC50 for wild type Hepatitis C virus genotype 1b after 3 days by RT-PCR method; format: functional, Hepacivirus hominis
Outline: (§3)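 Replicons carrying mutant or wild-type NS3 protease treated 3 days; replicon RNA by real-time PCR against GAPDH. EC50 = concentration raising CT by 1 over projected baseline; EC90 = increase of 3.2. Index = mutant/wild-type fold increase, means of two or more experiments unless stated (some single experiment).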

[4] = system: Hepatitis C virus; experiment: Ratio of Ki for boceprevir-resistant Hepatitis C virus genotype 1b NS3 protease V36A mutant to Ki for Hepatitis C virus genotype 1b NS3 protease; design: species or system Hepatitis C virus subtype 1b; outline: as §2
[5] = system: Hepatitis C virus; experiment: Ratio of Ki for boceprevir-resistant Hepatitis C virus genotype 1b NS3 protease V36M and R155K double-mutant to Ki for Hepatitis C virus genotype 1b NS3 protease; design: species or system Hepatitis C virus subtype 1b; outline: as §2
[6] = Inhibition of Hepatitis C virus genotype 1a NS3 protease; design: species or system Hepatitis C virus subtype 1a
Outline: (§4)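 Recombinant single-chain NS3-NS4A protease (genotypes 1a, 1b, 2a, 3a). Continuous spectrophotometric assay: enzyme added to an equal volume of buffer containing the chromogenic substrate acetyl-DTEDVVP(norvaline)-O-4-phenylazophenol. Absorbance was followed for 60 min at several inhibitor levels. Progress curves were fit to a modified Morrison equation. Overall K*i was derived from vs/vo versus [I], corrected using substrate concentration and Km.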

[7] = system: Hepatitis C virus; experiment: Resistance index, ratio of EC50 for boceprevir-resistant Hepatitis C virus genotype 1b expressing NS3 protease D168V mutant to EC50 for wild type Hepatitis C virus genotype 1b after 3 days by RT-PCR method; format: functional, Hepacivirus hominis; outline: as §3
[8] = system: Hepatitis C virus; experiment: Resistance index, ratio of EC90 for Hepatitis C virus genotype 1b expressing NS3 protease A156S mutant to EC90 for wild type Hepatitis C virus genotype 1b after 3 days by RT-PCR method; format: functional, Hepacivirus hominis; outline: as §3
[9] = system: Hepatitis C virus; experiment: Resistance index, ratio of EC90 for Hepatitis C virus genotype 1b expressing NS3 protease A156T/V mutant to EC90 for wild type Hepatitis C virus genotype 1b after 3 days by RT-PCR method; format: functional, Hepacivirus hominis; outline: as §3
[10] = system: Hepatitis C virus; experiment: Resistance index, ratio of EC50 for boceprevir-resistant Hepatitis C virus genotype 1b expressing NS3 protease R155K mutant to EC50 for wild type Hepatitis C virus genotype 1b after 3 days by RT-PCR method; format: functional, Hepacivirus hominis; outline: as §3
[11] = system: Hepatitis C virus; experiment: Ratio of Ki for boceprevir-resistant Hepatitis C virus genotype 1b NS3 protease T54A mutant to Ki for Hepatitis C virus genotype 1b NS3 protease; design: species or system Hepatitis C virus subtype 1b; outline: as §2
[12] = system: Hepatitis C virus; experiment: Ratio of Ki for boceprevir-resistant Hepatitis C virus genotype 1b NS3 protease T54S mutant to Ki for Hepatitis C virus genotype 1b NS3 protease; design: species or system Hepatitis C virus subtype 1b; outline: as §2
[13] = system: Hepatitis C virus; experiment: Antiviral activity against Hepatitis C virus genotype 1b assessed as log reduction in RNA level at 5 times EC90 after 14 days by RT-PCR method; format: functional, organism-based; details: Hepacivirus hominis; outline: as §1
[14] = system: Hepatitis C virus; experiment: Ratio of Ki for boceprevir-resistant Hepatitis C virus genotype 1b NS3 protease D168V mutant to Ki for Hepatitis C virus genotype 1b NS3 protease; design: species or system Hepatitis C virus subtype 1b; outline: as §2
[15] = system: Hepatitis C virus; experiment: Resistance index, ratio of EC90 for Hepatitis C virus genotype 1b expressing NS3 protease T54A/S mutant to EC90 for wild type Hepatitis C virus genotype 1b after 3 days by RT-PCR method; format: functional, Hepacivirus hominis; outline: as §3
[16] = system: Hepatitis C virus; experiment: Ratio of Ki for boceprevir-resistant Hepatitis C virus genotype 1b NS3 protease T54S and R155K double-mutant to Ki for Hepatitis C virus genotype 1b NS3 protease; design: species or system Hepatitis C virus subtype 1b; outline: as §2
[17] = system: Hepatitis C virus; experiment: Ratio of Ki for boceprevir-resistant Hepatitis C virus genotype 1b NS3 protease V170A mutant to Ki for Hepatitis C virus genotype 1b NS3 protease; design: species or system Hepatitis C virus subtype 1b; outline: as §2
[18] = system: Hepatitis C virus; experiment: Resistance index, ratio of EC50 for boceprevir-resistant Hepatitis C virus genotype 1b expressing NS3 protease V170A mutant to EC50 for wild type Hepatitis C virus genotype 1b after 3 days by RT-PCR method; format: functional, Hepacivirus hominis; outline: as §3
[19] = system: Hepatitis C virus; experiment: Ratio of Ki for boceprevir-resistant Hepatitis C virus genotype 1b NS3 protease V36M mutant to Ki for Hepatitis C virus genotype 1b NS3 protease; design: species or system Hepatitis C virus subtype 1b; outline: as §2
[20] = system: Hepatitis C virus; experiment: Resistance index, ratio of EC50 for boceprevir-resistant Hepatitis C virus genotype 1b expressing NS3 protease V36M mutant to EC50 for wild type Hepatitis C virus genotype 1b after 3 days by RT-PCR method; format: functional, Hepacivirus hominis; outline: as §3
[21] = system: Hepatitis C virus; experiment: Ratio of Ki for boceprevir-resistant Hepatitis C virus genotype 1b NS3 protease A156S mutant to Ki for Hepatitis C virus genotype 1b NS3 protease; design: species or system Hepatitis C virus subtype 1b; outline: as §2
[22] = system: Hepatitis C virus; experiment: Resistance index, ratio of EC50 for boceprevir-resistant Hepatitis C virus genotype 1b expressing NS3 protease A156S mutant to EC50 for wild type Hepatitis C virus genotype 1b after 3 days by RT-PCR method; format: functional, Hepacivirus hominis; outline: as §3
[23] = system: Hepatitis C virus; experiment: Ratio of Ki for boceprevir-resistant Hepatitis C virus genotype 1b NS3 protease F43C mutant to Ki for Hepatitis C virus genotype 1b NS3 protease; design: species or system Hepatitis C virus subtype 1b; outline: as §2
[24] = system: Hepatitis C virus; experiment: Inhibition of Hepatitis C virus genotype 1b NS3 protease; design: species or system Hepatitis C virus subtype 1b; outline: as §4
[25] = Cytotoxicity against human HuH7 cells by MTS assay; format: cell-based, Huh-7
[26] = system: Hepatitis C virus; experiment: Antiviral activity against Hepatitis C virus genotype 1b assessed as decrease in RNA level after 3 days by RT-PCR method; format: functional, Hepacivirus hominis; details: 72 h
Outline: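 Genotype 1b replicon cells seeded on collagen I-coated plates; compound added 24 h post-seeding and incubated 3 days. Cells lysed; replicon RNA by real-time PCR (TaqMan) with GAPDH RNA as endogenous control. EC50 = concentration giving a CT increase of 1 over projected baseline CT; EC90 = increase of 3.2. Triplicate measurements.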

[27] = system: Hepatitis C virus; experiment: Resistance index, ratio of EC50 for boceprevir-resistant Hepatitis C virus genotype 1b expressing NS3 protease A156T mutant to EC50 for wild type Hepatitis C virus genotype 1b after 3 days by RT-PCR method; format: functional, Hepacivirus hominis; outline: as §3
[28] = system: Hepatitis C virus; experiment: Ratio of Ki for boceprevir-resistant Hepatitis C virus genotype 1b NS3 protease R155K mutant to Ki for Hepatitis C virus genotype 1b NS3 protease; design: species or system Hepatitis C virus subtype 1b; outline: as §2
[29] = system: Hepatitis C virus; experiment: Resistance index, ratio of EC90 for Hepatitis C virus genotype 1b expressing NS3 protease T54A and A156T mutant to EC90 for wild type Hepatitis C virus genotype 1b after 3 days by RT-PCR method; format: functional, Hepacivirus hominis; outline: as §3
[30] = Inhibition of Hepatitis C virus genotype 2a NS3 protease; design: species or system Hepatitis C virus subtype 2a; outline: as §4
[31] = Inhibition of Hepatitis C virus genotype 3a NS3 protease; design: species or system Hepatitis C virus subtype 3a; outline: as §4
[32] = system: Hepatitis C virus; experiment: Resistance index, ratio of EC50 for boceprevir-resistant Hepatitis C virus genotype 1b expressing NS3 protease V36M and R155K mutant to EC50 for wild type Hepatitis C virus genotype 1b after 3 days by RT-PCR method; format: functional, Hepacivirus hominis; outline: as §3

CCCC[C@H](NC(=O)[C@@H]1[C@@H]2[C@H](CN1C(=O)[C@@H](NC(=O)NC1(CS(=O)(=O)C(C)(C)C)CCCCC1)C(C)(C)C)C2(C)C)C(=O)C(=O)NC1CC1 [NARLAPREVIR]
Activity [1]: Active | Ratio Ki [2]: 3000 | Ratio EC50 [3]: 11 | Ratio Ki [4]: 5 | Ratio Ki [5]: 160 | Ki [6]: 0.7 nM | Ratio EC50 [7]: 1 | Ratio [8]: 30 | Ratio [9]: 500 | Ratio EC50 [10]: 15 | Ratio Ki [11]: 8 | Ratio Ki [12]: 3 | Activity [13]: Active | Ratio Ki [14]: 1 | Ratio [15]: 10 | Ratio Ki [16]: 58 | Ratio Ki [17]: 6 | Ratio EC50 [18]: 10 | Ratio Ki [19]: 3 | Ratio EC50 [20]: 8 | Ratio Ki [21]: 100 | Ratio EC50 [22]: 70 | Ratio Ki [23]: 8 | Ki [24]: 7 nM | CC50 [25]: > 25 µM | EC90 [26]: 40 nM | Ratio EC50 [27]: > 1000 | Ratio Ki [28]: 8 | Ratio [29]: >600 | Ki [30]: 3 nM | Ki [31]: 7 nM | Ratio EC50 [32]: 130
